Common to all, as to format: functional
The test system of assay [1] is Staphylococcus aureus. The assay is described as follows: Ratio of MIC for kanamycin-resistant Staphylococcus aureus harboring mutations in FusA gene to MIC for wild type kanamycin-susceptible Staphylococcus aureus AH001.
For assay [2], the system named is Staphylococcus aureus. The assay is described as follows: Ratio of MIC for kanamycin-resistant Staphylococcus aureus harboring mutations in FusE gene to MIC for wild type kanamycin-susceptible Staphylococcus aureus AH001.
Assay [3] concerns Staphylococcus aureus. The assay is described as follows: Antibacterial activity against fusidic acid-resistant Staphylococcus aureus AH207 harboring Thr385Asn mutation in fusA gene after 18 to 24 hrs by Etest strip assay. The procedure, abridged: (§1)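 Mutants of lab strain 8325-4 were selected on LA with FA 2 μg/ml for 48 h at 37°C and purified on selective medium. For the MIC, one colony was suspended in 0.9% NaCl to 0.5 McFarland and swabbed onto Mueller-Hinton agar. An Etest strip was applied and plates were incubated at 37°C for 18–24 h until the lawn was evident.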

The subject of assay [4] is Staphylococcus aureus. The assay is described as follows: Antibacterial activity against fusidic acid-resistant Staphylococcus aureus AH194 harboring Pro404Leu mutation in fusA gene after 18 to 24 hrs by Etest strip assay. The method, boiled down:
as §1

Assay [5] relates to Staphylococcus aureus. In words: Antibacterial activity against fusidic acid-resistant Staphylococcus aureus AH196 harboring Pro406Leu mutation in fusA gene after 18 to 24 hrs by Etest strip assay. The procedure, abridged: as §1
Assay [6] has as its system Staphylococcus aureus. In words: Antibacterial activity against fusidic acid-resistant Staphylococcus aureus AH198 harboring Gly452Ser mutation in fusA gene after 18 to 24 hrs by Etest strip assay. The procedure, abridged:
as §1

For assay [7], the system named is Staphylococcus aureus. The assay is described as follows: Antibacterial activity against fusidic acid-resistant Staphylococcus aureus AH201 harboring Gly452Cys mutation in fusA after 18 to 24 hrs by Etest strip assay. The method, boiled down: as §1
Assay [8] concerns Staphylococcus aureus. In words: Antibacterial activity against fusidic acid-resistant Staphylococcus aureus AH197 harboring Leu456Phe mutation in fusA gene after 18 to 24 hrs by Etest strip assay. The procedure, abridged:
as §1

The test system of assay [9] is Staphylococcus aureus. In words: Antibacterial activity against fusidic acid-resistant Staphylococcus aureus AH187 harboring His457Tyr mutation in fusA gene after 18 to 24 hrs by Etest strip assay. The method, boiled down: as §1
Assay [10] has as its system Staphylococcus aureus. In words: Antibacterial activity against fusidic acid-resistant Staphylococcus aureus AH206 harboring Arg464Ser mutation in fusA gene after 18 to 24 hrs by Etest strip assay. The procedure, abridged:
as §1

Assay [11] deals with Staphylococcus aureus. The assay is described as follows: Antibacterial activity against fusidic acid-resistant Staphylococcus aureus AH190 harboring Arg464His mutation in fusA gene after 18 to 24 hrs by Etest strip assay. The method, boiled down:
as §1

The source made the active and inactive calls. The calls are words filed in the database; no cut-off is given here.

Consider GENTAMICIN, for which the fold change (FC) in the assay with Staphylococcus aureus [1] and with Staphylococcus aureus [2] was 4 each time. Further, the result in the assay on Staphylococcus aureus [3], with Staphylococcus aureus [4], with Staphylococcus aureus [5], in the assay with Staphylococcus aureus [6], with Staphylococcus aureus [7] and in the assay with Staphylococcus aureus [8] was Active. The result in the assay on Staphylococcus aureus [9], in the assay on Staphylococcus aureus [10] and in the assay with Staphylococcus aureus [11] was Active.
